Data taken from publication PMC10787258 (Current Research in Toxicology, 2023).
Entries after “also recorded” stand apart in the source; their conditions may differ.

Legend:
[1] = biological target: T1, human sodium iodide symporter (NIS) (Homo sapiens, UniProt Q92911); experiment: hNIS-HEK293T-EPA radioactive iodide uptake; type: cell-based
T1 sequence (Q92911 1-643): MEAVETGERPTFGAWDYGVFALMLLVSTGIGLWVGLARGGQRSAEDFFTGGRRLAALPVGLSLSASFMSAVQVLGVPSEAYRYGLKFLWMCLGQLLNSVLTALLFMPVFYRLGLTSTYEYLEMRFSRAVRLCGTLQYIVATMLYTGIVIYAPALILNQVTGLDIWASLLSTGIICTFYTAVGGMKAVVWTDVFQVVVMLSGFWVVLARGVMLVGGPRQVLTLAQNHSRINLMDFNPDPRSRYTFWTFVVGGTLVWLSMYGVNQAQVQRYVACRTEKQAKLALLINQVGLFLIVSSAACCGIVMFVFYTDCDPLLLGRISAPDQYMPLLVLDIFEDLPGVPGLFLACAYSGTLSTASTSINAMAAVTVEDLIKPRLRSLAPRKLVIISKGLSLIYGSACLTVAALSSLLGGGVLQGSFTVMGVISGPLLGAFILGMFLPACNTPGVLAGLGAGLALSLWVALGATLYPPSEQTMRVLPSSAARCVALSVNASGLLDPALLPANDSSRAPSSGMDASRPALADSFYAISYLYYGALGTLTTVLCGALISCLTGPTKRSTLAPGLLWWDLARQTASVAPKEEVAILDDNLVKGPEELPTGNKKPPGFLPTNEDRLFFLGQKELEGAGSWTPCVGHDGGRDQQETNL

[2] = tested on: juvenile male and female Sprague-Dawley rats; experiment: Four-day oral exposure, serum thyroid hormones; type: in vivo, rat
Procedure, shortened: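 Weanling Sprague-Dawley rats arrived PND21 and were fed AIN-93 diet (iodide 225 ng/g). Groups were weight-ranked, n = 6 per sex per dose. Daily oral gavage PND 27–30 at 0, 125, 250 or 500 mg/kg in 1 % methyl cellulose suspension, adjusted to daily body weight. Decapitation ~2 hr after 4th dose. Trunk serum total T4/T3 by RIA kits (LOD 1.24, 0.50 ng/ml). One-way ANOVA, Dunnett's; mean ± SEM.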

[3] = tested on: juvenile male Sprague-Dawley rats; experiment: Eight-day oral exposure, serum thyroid hormones, TSH and thyroid weight; type: in vivo, rat
[4] = Oxyfluorfen quantitation in serum and thyroid gland; type: in vivo, rat
Procedure, shortened: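 Serum came from 4-day gavage (0–500 mg/kg) and male 8-day gavage (PND27–34, 0–62.5 mg/kg); thyroids came from 8-day rats. Serum (60 µL) was spiked with d5-labelled internal standard, equilibrated 30 min at room temperature, then protein-precipitated with acetonitrile. LC/MS/MS used positive ESI in MRM mode with isotope dilution and serum-matched calibration (2.5–5000 ng/ml). LOQ 25 ng/mL serum, 2.5 ng/g thyroid; results below LOQ reported ND.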

[5] = Body weight, percent growth and general toxicity in 4- and 8-day studies; type: in vivo, rat
[6] = tested on: hNIS-HEK293T-EPA cells; details: any concentration tested up to 100 μM; ref Buckalew et al., 2020; cited from earlier work
[7] = tested on: FRTL-5 cells; details: any concentration tested up to 100 μM; ref Buckalew et al., 2020; cited from earlier work
[8] = cited from earlier work
[9] = higher purity (>98 %) oxyfluorfen; ref RED 2002; 2019; cited from earlier work
[10] = tested on: liver; details: 98 % pure technical grade, up to 73 mg/kg; ref U.S. EPA, 2021; cited from earlier work
[11] = tested on: mouse and rabbit; details: mouse and rabbit studies; ref U.S. EPA, 2021; cited from earlier work
[12] = tested on: thyroid cancer; details: human epidemiology, California; ref Omidakhsh et al., 2022; cited from earlier work
[13] = tested on: thyroid peroxidase; details: ToxCast in vitro; ref Paul Friedman et al., 2016; cited from earlier work
[14] = tested on: deiodinase; details: ToxCast in vitro; ref Olker et al., 2019; cited from earlier work
[15] = 8 days oral, any treatment group (0.8125 to 62.5 mg/kg)

In the case of `CCOc1cc(Oc2ccc(C(F)(F)F)cc2Cl)ccc1[N+](=O)[O-]` [oxyfluorfen, 2-chloro-1-(3-ethoxy-4-nitrophenoxy)-4(trifluoromethyl)benzene], the IC50 [1] is reported as 2 µM, the “Decrease in serum T3” value ([2]; female, 4 days oral, 125 mg/kg) is reported as 18% and the “Decrease in serum T4” value ([2]; female, 4 days oral, 125 mg/kg) is reported as about 55%. For the same compound, the “Serum T3 vs control” value ([2]; female, 4 days oral, 125 mg/kg) was “significantly suppressed”, the “Serum T3 vs control” value ([2]; female, 4 days oral, 250 mg/kg) was “not significantly suppressed” and the “Serum T3 vs control” value ([2]; female, 4 days oral, 500 mg/kg) was “significantly suppressed”. The “Total serum thyroxine (T4)” value ([2]; male and female, 4 days, all doses (125, 250, 500 mg/kg/day)) was “suppressed”, the “Decrease in serum T3” value ([2]; male, 4 days oral, 125 mg/kg) was 35% and the “Decrease in serum T4” value ([2]; male, 4 days oral, 125 mg/kg) was 68%. For the same compound, the “Suppression of serum T3” value ([2]; male, 4 days oral, 125 to 500 mg/kg) was “approximately 30%”, the “Suppression of serum T4” value ([2]; male, 4 days oral, all doses (125, 250, 500 mg/kg)) was 70% and the “LOEL for suppression of serum T4” value ([3]; 8-day daily oral exposure) was 3.25 mg/kg. The “NOEL for serum T4” value ([3]; 8-day daily oral exposure) was 1.625 mg/kg, the “LOEL for suppression of serum T3” value ([3]; 8-day oral exposure) was 62.5 mg/kg/day and the “LOEL for suppression of serum T4” value ([3]; 8-day oral exposure) was 3.25 mg/kg/day. For the same compound, the “Serum T3 vs control” value ([3]; 8 days oral, 62.5 mg/kg) was “significantly suppressed”, the “Serum T3 vs control” value ([3]; 8 days oral, 15 and 31.25 mg/kg) was “non-significant decrease” and the “Serum TSH” value [3, 15] was “no significant differences; also recorded: No significant effects; also recorded: no significant changes”. The Thyroid weight [3, 15] was “No changes; also recorded: no significant differences”, the Serum oxyfluorfen detection ([4]; all treated serum samples, 4- and 8-day studies) was “detected” and the Kp at 8 days ([4]; male, Sprague-Dawley, rat, thyroid gland / serum, oral, 62.5 mg/kg) was 2 to 3. For the same compound, the “Final body weight or percent growth” value ([5]; 4- or 8-day treatment, any dose, male or female) was “did not significantly affect”, the “Visible signs of toxicity” value ([5]; daily observations, all treated animals) was “no visible signs of toxicity” and the Cytotoxicity [6] was “no observed cytotoxicity; also recorded: no confounding cytotoxicity”. For the same compound, the Cytotoxicity [7] was “no observed cytotoxicity; also recorded: no confounding cytotoxicity”, the “Tissues with the highest levels of oxyfluorfen” value ([8]; following acute exposure, ref U.S. EPA, 2019) was “lung, thyroid, liver, ovaries, kidneys, adrenals and fat” and the Half-life ([8]; in the rat, ref 2002 RED) was “approximately 30 h”. For the same compound, the “Acute oral, dermal, and inhalation toxicity” value [9] was “low oral toxicity”, the Liver tumor incidence [10] was “has not shown liver tumor incidence” and the “Current guideline NOELs and LOELs” value [11] was 33 mg/kg. The “Association with the occurrence of thyroid cancer” value [12] was “increased odds ratio”, the “Activity in thyroid peroxidase inhibition assay” value [13] was “no reported thyroid activity” and the “Activity in deiodinase inhibition assay” value [14] was “no reported thyroid activity”.
